Data set [1] has as its target T1, Indoleamine 2,3-dioxygenase 1 (Homo sapiens, UniProt P14902). Briefly: Inhibition of IDO1 in recombinant IFN-gamma induced human HeLa cells incubated for 18 hrs by fluorescence microplate reader assay. The method, boiled down:
(§1)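 HeLa (human) or M109 (murine) cells induced with IFNγ to express IDO1, then cellular IDO1 activity measured; values are the average of N = 2 unless noted.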

Data set [2] deals with Indoleamine 2,3-dioxygenase 1 (Mus musculus, UniProt P28776). Briefly: Inhibition of IDO1 in recombinant IFN-gamma induced mouse M109 cells incubated for 18 hrs by fluorescence microplate reader assay. It counts as cell-based. A digest of the protocol:
as §1

The nature of data set [3]: Metabolic stability in human liver microsomes assessed as parent compound remaining at 0.5 uM after 10 mins. Format: ADME, Microsome. Particulars: read-out: Stabilty. The method, boiled down: (§2)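 Parent compound at 0.5 μM incubated 10 min with 1 mg/mL human, mouse or rat liver microsomes; fraction of parent remaining reported; average of N = 2 unless noted.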
Background: Liver microsomes are vesicles of endoplasmic reticulum, rich in cytochrome P450 enzymes.

Data set [4] can be described thus: Metabolic stability in mouse liver microsomes assessed as parent compound remaining at 0.5 uM after 10 mins. It counts as ADME, Microsome. The settings on record: read-out: Stabilty. The method, boiled down: as §2
Data set [5] is described as follows: Metabolic stability in rat liver microsomes assessed as parent compound remaining at 0.5 uM after 10 mins. Format: ADME, Microsome. Particulars: read-out: Stabilty. The method, boiled down:
as §2

Data set [6] addresses T1, Indoleamine 2,3-dioxygenase 1. Briefly: Inhibition of IDO1 in IFN-gamma/LPS induced human whole blood assessed as tryptophan/kynurenine level measured after 18 hrs by RapidFire mass spectrometry. Format: tissue-based.

Indoleamine 2,3-dioxygenase 1 (Mus musculus, UniProt P28776), sequence (P28776 whole entry): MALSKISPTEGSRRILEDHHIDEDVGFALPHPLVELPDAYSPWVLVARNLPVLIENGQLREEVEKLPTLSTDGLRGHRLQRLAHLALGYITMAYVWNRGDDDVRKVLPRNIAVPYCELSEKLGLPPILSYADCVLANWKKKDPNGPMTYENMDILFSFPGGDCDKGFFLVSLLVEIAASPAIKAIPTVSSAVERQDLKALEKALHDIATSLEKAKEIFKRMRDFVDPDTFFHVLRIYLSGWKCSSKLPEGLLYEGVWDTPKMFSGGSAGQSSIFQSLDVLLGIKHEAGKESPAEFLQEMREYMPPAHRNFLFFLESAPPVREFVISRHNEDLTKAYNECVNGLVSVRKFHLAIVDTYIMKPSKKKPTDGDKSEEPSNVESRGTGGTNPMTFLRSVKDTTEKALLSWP
T1 sequence (P14902 whole entry): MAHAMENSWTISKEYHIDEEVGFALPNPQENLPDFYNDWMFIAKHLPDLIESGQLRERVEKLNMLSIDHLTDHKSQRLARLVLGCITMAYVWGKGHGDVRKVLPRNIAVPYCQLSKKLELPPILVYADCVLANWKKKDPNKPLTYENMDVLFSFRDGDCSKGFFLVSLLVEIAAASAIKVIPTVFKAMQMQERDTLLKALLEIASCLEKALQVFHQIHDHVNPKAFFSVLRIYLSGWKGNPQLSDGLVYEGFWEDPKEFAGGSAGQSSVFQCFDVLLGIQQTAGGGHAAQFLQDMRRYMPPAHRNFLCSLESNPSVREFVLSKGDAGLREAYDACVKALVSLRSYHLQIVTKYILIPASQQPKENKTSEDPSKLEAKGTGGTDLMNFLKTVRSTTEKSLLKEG

In the case of `C[C@@H](c1ncc(-c2ccc(Cl)cc2)[nH]1)[C@H]1CC[C@@H](c2ccnc3ccc(F)cc32)CC1`, the values for the IC50 in data set [1] and in data set [2] were 11 nM and 80 nM, respectively. In addition, the results for the remaining at 10 min, 0.5 µM in data set [3], in data set [4] and in data set [5] were 58%, 59% and 3%, respectively.
On to `C[C@@H](c1nc2ccc(Cl)cc2[nH]1)[C@H]1CC[C@@H](c2ccnc3ccc(F)cc32)CC1`, for which the results for the concentration for half-maximal inhibition (IC50) in data set [1] and in data set [6] were 3 nM and 32 nM, respectively. Moreover, the remaining at 10 min, 0.5 µM in data set [5] came out at 8%.
Consider `CCC(Nc1nnc(-c2ccc(OC)cc2)o1)[C@H]1CC[C@@H](c2ccnc3ccc(F)cc32)CC1` (some centres not stated), for which the values for the half-inhibitory concentration (IC50) in data set [1], in data set [2] and in data set [6] were 6 nM, 31 nM and 16 nM, respectively. Moreover, the results for the remaining at 10 min, 0.5 µM in data set [3], in data set [4] and in data set [5] were 66%, 31% and 45%, respectively.
For `C[C@@H](c1nc2ccc(F)cc2[nH]1)[C@H]1CC[C@@H](c2ccnc3ccc(F)cc32)CC1`, the IC50 in data set [1] worked out at 3 nM; in data set [2], 22 nM. Also, the values for the remaining at 10 min, 0.5 µM in data set [3], in data set [4] and in data set [5] were 42%, 5% and 0%, respectively.
With `CCC(c1nc2ncc(Cl)cc2[nH]1)[C@H]1CC[C@@H](c2ccnc3ccc(F)cc32)CC1` (some centres not stated), the half-inhibitory concentration (IC50) amounted to 2 nM in data set [1], 5 nM in data set [2] and 6 nM in data set [6]. Besides, the remaining at 10 min, 0.5 µM in data set [3] turned out to be 78%; in data set [4] it was 7%; in data set [5], 35%.
For the compound `COc1ccc(-c2nnc(N[C@H](C)[C@H]3CC[C@@H](c4ccnc5ccc(F)cc54)CC3)o2)cc1`, the IC50 in data set [1] came out at 3 nM; in data set [2] it was 14 nM. The remaining at 10 min, 0.5 µM worked out at 64% in data set [3], 17% in data set [4] and 35% in data set [5].
As to `CCOCC(Nc1nnc(-c2ccc(OC)cc2)o1)[C@H]1CC[C@@H](c2ccnc3ccc(C(F)(F)F)cc32)CC1` (some centres not stated), the IC50 was 13 nM in data set [1], 57 nM in data set [2] and 96 nM in data set [6]. In addition, the values for the remaining at 10 min, 0.5 µM in data set [3], in data set [4] and in data set [5] were 60%, 41% and 53%, respectively.
`CCC(c1nc2ccc(Cl)cc2[nH]1)[C@H]1CC[C@H](Oc2ccnc3ccccc23)CC1` (some centres not stated): the half-maximal inhibitory concentration (IC50) in data set [1] was found to be 7 nM; in data set [2], 52 nM; in data set [6], 36 nM. Moreover, the remaining at 10 min, 0.5 µM in data set [3] was found to be 84%; in data set [4], 82%; in data set [5], 80%.
As to `CCC(c1nc2ccc(Cl)cc2[nH]1)[C@H]1CC[C@@H](c2ccnc3ccc(F)cc32)CC1` (some centres not stated), the IC50 was 2 nM in data set [1], 3 nM in data set [2] and 9 nM in data set [6]. Also, the remaining at 10 min, 0.5 µM in data set [3] came to 82%; in data set [4], 49%; in data set [5], 27%.
With `C[C@@H](c1nnc(-c2ccc(Cl)cc2)[nH]1)[C@H]1CC[C@@H](c2ccnc3ccc(F)cc32)CC1`, the values for the IC50 in data set [1] and in data set [2] were 20 nM and 286 nM, respectively. Further, the results for the remaining at 10 min, 0.5 µM in data set [3], in data set [4] and in data set [5] were 88%, 69% and 82%, respectively.
Take `C[C@@H](c1nnc(-c2ccc(Cl)cc2)o1)[C@H]1CC[C@@H](c2ccnc3ccc(F)cc32)CC1`: the results for the IC50 in data set [1] and in data set [2] were 239 nM and 348 nM, respectively. The remaining at 10 min, 0.5 µM in data set [3] amounted to 68%; in data set [4], 41%; in data set [5], 23%.
`COCC(Nc1nnc(-c2ccc(OC)cc2)o1)[C@H]1CC[C@@H](c2ccnc3ccc(F)cc32)CC1` (some centres not stated): the IC50 was 3 nM in data set [1], 44 nM in data set [2] and 31 nM in data set [6]. Further, the remaining at 10 min, 0.5 µM in data set [3] was 57%; in data set [4] it was 19%; in data set [5] it was 24%.
For `C[C@@H](c1ncc(-c2ccc(Cl)cc2)o1)[C@H]1CC[C@@H](c2ccnc3ccc(F)cc32)CC1`, the concentration for half-maximal inhibition (IC50) in data set [1] was 495 nM; in data set [2], 631 nM. Besides, the results for the remaining at 10 min, 0.5 µM in data set [3], in data set [4] and in data set [5] were 97%, 78% and 62%, respectively.
Consider `CCC(Nc1nnc(-c2ccc(OC)cc2)o1)[C@H]1CC[C@@H](c2ccnc3c(F)cc(F)cc32)CC1` (some centres not stated), for which the concentration for half-maximal inhibition (IC50) was 3 nM in data set [1], 36 nM in data set [2] and 14 nM in data set [6]. Also, the remaining at 10 min, 0.5 µM in data set [3] is 54%; in data set [4], 8%; in data set [5], 52%.
Turning to `COc1ccc(Nc2nnc([C@H](C)[C@H]3CC[C@@H](c4ccnc5ccc(F)cc54)CC3)o2)cc1`, the half-maximal inhibitory concentration (IC50) in data set [1] was 165 nM; in data set [2], 451 nM. Besides, the remaining at 10 min, 0.5 µM in data set [3] worked out at 18%; in data set [4], 2%; in data set [5], 0.4%.
For `C[C@@H](c1nc2ncc(Cl)cc2[nH]1)[C@H]1CC[C@@H](c2ccnc3ccc(F)cc32)CC1`, the IC50 was 4 nM in data set [1], 36 nM in data set [2] and 39 nM in data set [6]. Moreover, the values for the remaining at 10 min, 0.5 µM in data set [3], in data set [4] and in data set [5] were 67%, 22% and 17%, respectively.
Turning to `CCC(Nc1nnc(-c2ccc(OC)cc2)o1)[C@H]1CC[C@@H](c2ccnc3ccc(C(F)(F)F)cc32)CC1` (some centres not stated), the results for the IC50 in data set [1], in data set [2] and in data set [6] were 3 nM, 6 nM and 50 nM, respectively. Further, the remaining at 10 min, 0.5 µM is 83% in data set [3], 39% in data set [4] and 100% in data set [5].

As usually defined, the IC50 is the point on the concentration scale where inhibition reaches its midpoint.

Source of the values: ChEMBL document CHEMBL4715934, “Discovery of Imidazopyridines as Potent Inhibitors of Indoleamine 2,3-Dioxygenase 1 for Cancer Immunotherapy” (ACS Med Chem Lett, 2021).
